Assay outcomes (PubChem)
Only a selection was taken, and hits are over-represented in it overall.
E-selectin induc: E-selectin induction on HUVECs. P16581. HUVEC E-selectin immunofluorescence imaging; normalized: neutral wells 0, TNF-alpha wells 100. activation, % at 7.58 µM. hit rate 0.37% among 260,000;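 active means mean E-selectin-positive cell signal at least 10% of the positive control, reached in at least 60% of replicates, without over 20% cell loss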
Target sequence (P16581 whole entry, looked up): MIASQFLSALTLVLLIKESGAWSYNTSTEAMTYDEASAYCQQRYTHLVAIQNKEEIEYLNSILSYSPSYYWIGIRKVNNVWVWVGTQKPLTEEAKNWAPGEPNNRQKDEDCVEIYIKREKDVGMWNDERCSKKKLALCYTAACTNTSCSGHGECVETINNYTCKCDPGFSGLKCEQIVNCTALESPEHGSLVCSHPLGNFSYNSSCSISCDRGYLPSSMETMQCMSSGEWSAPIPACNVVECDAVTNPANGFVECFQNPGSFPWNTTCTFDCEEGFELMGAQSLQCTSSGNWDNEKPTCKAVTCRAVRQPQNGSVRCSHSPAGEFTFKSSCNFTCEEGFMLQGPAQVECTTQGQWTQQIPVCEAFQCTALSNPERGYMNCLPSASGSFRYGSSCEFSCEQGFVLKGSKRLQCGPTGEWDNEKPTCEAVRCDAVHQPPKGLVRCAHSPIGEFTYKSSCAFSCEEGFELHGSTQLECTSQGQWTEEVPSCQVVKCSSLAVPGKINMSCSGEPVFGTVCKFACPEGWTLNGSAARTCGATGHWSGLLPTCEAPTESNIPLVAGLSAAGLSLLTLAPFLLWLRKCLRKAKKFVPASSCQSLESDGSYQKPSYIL
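Read-out: % PE-positive cells | Test system: HUVEC | Doses: One compound dose added by pin transfer | Buffer or medium: EGM-2 over gelatin coat | Signal: Immunofluorescence imaging | Benchmarks: TNF-alpha, DMSO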
Xi reactivation: activators of X-chromosome reactivation in mouse fibroblasts; XiGFP mouse fibroblasts, % GFP-positive cells imaging, 3 d; cells co-treated with 5-aza-dC sensitizer; scaled so ellipticine positive control = 100%; activation, % at 7.58 µM; hit rate 0.055% among 360,000; AID 743238;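 active means mean normalized replicate activation at least 10% and every replicate at or above 10%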
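System: 68-5-11 XiGFP fibroblast line; Timing: 3 days compound exposure; Compound dosing: one concentration, pinned; Benchmarks: positive control ellipticine, 6 µM final; Buffer or medium: DMEM containing 5-aza-dC.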
Each line names hits and unclear results; the compound was inactive in the other large screens; ! = a repeat was not active.

CCCNC(=O)N(C)C[C@@H]1Oc2ncc(C3=CCCCC3)cc2C(=O)N([C@H](C)CO)C[C@@H]1C	none
C[C@H](CO)N1C[C@H](C)[C@@H](CN(C)S(=O)(=O)c2cn(C)cn2)Oc2c(NC(=O)CCC(F)(F)F)cccc2C1=O	none (no result: E-selectin induc)
CN1C(=O)c2cc(NC(=O)c3ccc(F)c(F)c3)ccc2OC[C@@H]2O[C@H](CC(=O)N[C@H]3CCN(Cc4ccccc4)C3)CC[C@@H]21	none
C[C@H](CO)N1C[C@H](C)[C@@H](CN(C)CC2CC2)Oc2c(NC(=O)c3cnccn3)cccc2C1=O	none
C[C@H]1CN([C@@H](C)CO)C(=O)Cc2cc(NC(=O)Cn3cnnn3)ccc2O[C@H]1CN(C)C(=O)Nc1ccc(C(F)(F)F)cc1	none
CN(Cc1nc(CCc2ccccc2)no1)Cc1cccs1	Xi reactivation 40
CCN1CCc2c(sc(NC(=O)c3ccc(S(=O)(=O)N4CC(C)OC(C)C4)cc3)c2C(N)=O)C1 (stereo not drawn)	none (no result: E-selectin induc)
C[C@@H]1CN([C@@H](C)CO)C(=O)Cc2cc(NC(=O)Nc3ccc(F)cc3)ccc2O[C@H]1CN(C)C(=O)Nc1ccc(C(F)(F)F)cc1	E-selectin induc 52
CC(=O)N1[C@H](C(=O)Nc2ccccc2)[C@@H](CO)[C@@H]2Cn3c(ccc(C4=CCCCC4)c3=O)[C@@H]21	none
CCN1C(=O)C(=O)c2cc(C)ccc21	none
COc1ccc2c3c([nH]c2c1)[C@H](CO)N(S(=O)(=O)c1cn(C)cn1)CC31CCN(Cc2ccccc2)CC1	none
Cc1ccc(N2C(=O)c3cccc4c(N)ccc(c34)C2=O)c2cccnc12	Xi reactivation 116 (no result: E-selectin induc)
Cc1ccc(S(=O)(=O)N[C@H]2CC[C@H](CCNC(=O)C3CCOCC3)O[C@@H]2CO)cc1	none
Cc1noc(C)c1NC(=O)Nc1ccc2c(c1)CC(=O)N([C@H](C)CO)C[C@@H](C)[C@H](CN(C)C(=O)Nc1ccc(F)cc1)O2	E-selectin induc 39
C[C@@H]1CN([C@@H](C)CO)C(=O)c2cccc(NC(=O)c3cnccn3)c2O[C@@H]1CN(C)Cc1ccc(Oc2ccccc2)cc1	none
CCN1CCc2c(sc(NC(=O)CN3C(=O)c4ccccc4C3=O)c2C(N)=O)C1	none (no result: E-selectin induc)
C[C@H](CO)N1C[C@H](C)[C@H](CN(C)Cc2ccc(C(=O)Nc3ccccc3N)cc2)Oc2c(NS(=O)(=O)c3ccccc3)cccc2C1=O	none
C[C@@H]1CCCCO[C@@H](CN(C)Cc2ccc(C(F)(F)F)cc2)[C@@H](C)CN([C@@H](C)CO)C(=O)c2cc(NS(=O)(=O)c3ccc(Cl)cc3)ccc2O1	none
C[C@H]1CN([C@@H](C)CO)C(=O)c2cccc(NC(=O)Nc3ccc(F)cc3)c2O[C@H]1CN(C)CC1CCCCC1	E-selectin induc 34
CCCNC(=O)N1CC2(CCN(S(=O)(=O)CC)CC2)c2c(n(C)c3cc(OC)ccc23)[C@@H]1CO	none
COCCCn1c(=O)/c(=C\c2ccccc2OC(F)F)s/c1=C(/C#N)C(N)=O	E-selectin induc 38
C[C@@H]1CN([C@H](C)CO)C(=O)c2cc(C#Cc3cccnc3)cnc2O[C@@H]1CN(C)Cc1cccnc1	none
CC(C)NC(=O)N(C)C[C@H]1Oc2c(NC(=O)c3ccc(-c4nccs4)cc3)cccc2C(=O)N([C@@H](C)CO)C[C@H]1C	E-selectin induc 65!
Nc1ccc2c(c1)Cc1cc([N+](=O)[O-])ccc1-2	none (no result: E-selectin induc)
C[C@@H]1CN([C@H](C)CO)C(=O)Cc2cc(NC(=O)c3ccncc3)ccc2O[C@H]1CN(C)C(=O)Nc1ccc(C(F)(F)F)cc1	none
Cc1ccc(S(=O)(=O)Nc2ccc3c(c2)C(=O)N([C@@H](C)CO)C[C@H](C)[C@H](CN(C)C(=O)NC2CCCCC2)O3)cc1	none
COc1ccc(CN(C)C[C@@H]2Oc3c(NC(=O)c4cnccn4)cccc3C(=O)N([C@@H](C)CO)C[C@H]2C)cc1	E-selectin induc 54
CN1CCN(C(=O)C[C@@H]2CC[C@H](NC(=O)c3ccc4c(c3)OCO4)[C@H](CO)O2)CC1	none
C[C@@H]1CN([C@@H](C)CO)C(=O)c2cc(NC(=O)CCC(F)(F)F)ccc2O[C@H]1CN(C)Cc1ccc(Oc2ccccc2)cc1	none
CC(C)Nc1nc(Oc2ccc(=O)n(-c3ccccc3)n2)nc(N(C)C)n1	none
Cc1cc2ccccc2n1CCNC(=O)Cc1ccccc1	none
C[C@@H]1CN([C@H](C)CO)C(=O)c2cc(NS(C)(=O)=O)ccc2O[C@@H]1CN(C)C(=O)Nc1ccccc1	E-selectin induc 82
C[C@@H]1CCCCO[C@H](CN(C)S(=O)(=O)c2ccc(Cl)cc2)[C@@H](C)CN([C@@H](C)CO)C(=O)c2cc(NS(=O)(=O)c3cn(C)cn3)ccc2O1	none
CC(C)NC(=O)N(C)C[C@@H]1Oc2ccc(NS(=O)(=O)c3cccs3)cc2CC(=O)N([C@H](C)CO)C[C@@H]1C	E-selectin induc 26
C[C@@H]1CN([C@H](C)CO)C(=O)Cc2cc(NC(=O)Nc3cccc4ccccc34)ccc2O[C@@H]1CN(C)C(=O)Nc1ccc(C(F)(F)F)cc1	none
CCC(=O)c1ccc(OCC(=O)NNC(=O)c2cc(C)oc2C)cc1	E-selectin induc 49
C[C@H](CO)N1C[C@H](C)[C@@H](CN(C)Cc2ccccc2)Oc2c(NC(=O)Nc3ccccc3)cccc2C1=O	none
C[C@H](CO)N1C[C@H](C)[C@H](CN(C)C(=O)Nc2ccc(C(F)(F)F)cc2)Oc2ccc(NC(=O)Cn3cnnn3)cc2CC1=O	E-selectin induc 41
O=C(Nc1ccccc1N1CCCCC1)C1=COCCO1	E-selectin induc 35
COc1cccc(C(=O)Nc2ccc3c(c2)OC[C@@H](C)N(C(C)=O)C[C@H](C)[C@@H](OC)CN(C)C3=O)c1	none (no result: E-selectin induc)
CO[C@H]1CN(C)C(=O)c2cc(NC(=O)C3CCOCC3)ccc2OC[C@H](C)N(C(C)=O)C[C@H]1C	none
O=C(O)C[C@H]1CC[C@@H](NC(=O)Nc2cc(F)ccc2F)[C@@H](CO)O1	none
COc1ccc(S(=O)(=O)Nc2ccc3c(c2)C(=O)N([C@H](C)CO)C[C@@H](C)[C@H](CN(C)Cc2ccc(Cl)c(Cl)c2)O3)cc1	E-selectin induc 40
CCCN(C)C[C@H]1Oc2cc(-c3cccc(F)c3)ccc2S(=O)(=O)N([C@H](C)CO)C[C@H]1C	none
CC(C)NC(=O)N1CC2(C1)[C@H](c1ccccc1)[C@@H](CO)N2C(=O)c1ccccn1	none
C[C@@H]1CN([C@@H](C)CO)C(=O)Cc2cc(NC(=O)Cn3cnnn3)ccc2O[C@@H]1CN(C)C(=O)Nc1ccc(F)cc1	none
C[C@H]1CN([C@@H](C)CO)C(=O)c2cc(C3=CCCC3)cnc2O[C@H]1CN(C)C(=O)Nc1ccccc1	none
CCCNC(=O)C[C@H]1CC[C@@H]2[C@H](COc3ccc(NC(=O)NCCC)cc3C(=O)N2C)O1	none
COc1ccc(CNc2ncnc3c2[nH]c2cc(OC)c(OC)cc23)cc1	E-selectin induc 67
CCCN1C[C@@H](C)[C@H](OC)CN(C)C(=O)c2cc(NS(=O)(=O)c3cn(C)cn3)ccc2OC[C@@H]1C	none
CC(C)NC(=O)N(C)C[C@@H]1Oc2c(NC(=O)c3ccc(-c4nccs4)cc3)cccc2C(=O)N([C@@H](C)CO)C[C@@H]1C	E-selectin induc 81
Cc1nn(C)c(C)c1N1C(=O)c2cccc3c(N)ccc(c23)C1=O	none
CC(C)NC(=O)N(C)C[C@@H]1Oc2c(NC(=O)c3ccc(-c4nccs4)cc3)cccc2C(=O)N([C@H](C)CO)C[C@H]1C	E-selectin induc 91
COc1ccc(CN(C)C[C@H]2Oc3c(NS(=O)(=O)c4cn(C)cn4)cccc3C(=O)N([C@@H](C)CO)C[C@H]2C)cc1	none
